Reference: ChEMBL document CHEMBL3853287, “Characterization of Emodin as a Therapeutic Agent for Diabetic Cataract” (J Nat Prod, 2016)
Activity calls are given as the source filed them. No cut-off for these calls is given here.

How the values were obtained:
[1] = system: Mus musculus; assay: In vivo inhibition of aldose reductase in transgenic PAR37 mouse expressing human aldose reductase assessed as vacuolization at 80 mg/kg, po for 16 days by hematoxylin/eosin staining (reference value: 18%); format: functional; design: scale not given: the % may be the effect or the level left
Outline: (§1)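 Drug dissolved in DMSO was given in the drinking water of nursing mothers from the pups' birthdate, dosed at 80 mg kg−1 to the mother; vehicle group received DMSO. Pups were PAR37 human AR transgenic mice or nontransgenic littermates, balanced by gender, n = 3. Lenses were taken at P16 and sectioned with H&E staining, and vacuolated cross-sectional area was measured as percent of lens.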

[2] = system: Mus musculus; assay: In vivo inhibition of aldose reductase in transgenic PAR37 mouse expressing human aldose reductase assessed as reduction in vacuolization at 80 mg/kg, po for 16 days by hematoxylin/eosin staining; format: functional, organism-based; outline: as §1
[3] = system: Mus musculus; assay: In vivo inhibition of aldose reductase in wild type mouse assessed as reduction in vacuolization at 80 mg/kg, po for 16 days by hematoxylin/eosin staining; format: functional, organism-based; outline: as §1
[4] = target: T1, Aldo-keto reductase family 1 member B1 (Homo sapiens, UniProt P15121); assay: Inhibition of human recombinant aldose reductase expressed in Escherichia coli using DL-glyceraldehyde as substrate in presence of NADPH by spectrophotometric analysis
[5] = system: Mus musculus; assay: In vivo inhibition of aldose reductase in transgenic PAR37 mouse expressing human aldose reductase assessed as vacuolization at 35 mg/kg, po administered 3 days prior to birth followed by compound treatment till day 16 by hematoxylin/eosin staining (reference value: 18%); format: functional; design: scale not given: the % may be the effect or the level left
Outline: (§2)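 PAR37 human AR transgenic mice and nontransgenic littermates, roughly equal by sex. Nursing mothers given 35 mg kg−1 in drinking water (DMSO vehicle) from pups' birth, or from 3 days before birth in one group. Sorbinil 80 mg kg−1 served as ARI control. Lenses taken at P16 and H&E-stained; vacuolated cross-sectional area measured on sections.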

[6] = Cytotoxicity against human FHL124 cells assessed as reduction in cell viability at 10 uM after 24 hrs by MTT assay; format: toxicity, cell-based; conditions: fhl124, 24 h
Outline: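 FHL 124 human lens epithelial cells grown in low-glucose (1 g L−1) DMEM with 4 mM L-glutamine and 5% FBS at 37 °C, 5% CO2. Seeded at 10^4 cells, treated with emodin for 24 h, then given MTT for 4 h. Viability read as absorbance at 570 nm.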

[7] = target: T1, Aldo-keto reductase family 1 member B1; assay: Inhibition of human recombinant aldose reductase expressed in Escherichia coli at 1 uM using DL-glyceraldehyde as substrate in presence of NADPH measured up to 7 days at 37 degC by spectrophotometric analysis
Outline: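 Inhibitor (1 μM, in DMSO) pre-incubated at 37 °C for 1, 3, 5 and 7 days before testing. Recombinant human AKR1B1 from E. coli then assayed by NADPH oxidation at 340 nm with 1.0 mM DL-glyceraldehyde and 150 μM NADPH in HEPES pH 7.5 buffer. Means ± SEM, n = 3.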

[8] = target: T1, Aldo-keto reductase family 1 member B1; assay: Inhibition of aldose reductase in human FHL124 cells assessed as reduction in high glucose-induced elevation of sorbitol accumulation at 5 uM after 24 hrs by colorimetric assay; format: cell-based
Outline: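 FHL 124 cells (10^5 per 60 mm dish) treated with emodin (5 μM) plus low (5 mM) or high (30 mM) glucose for 24 h. Cells washed twice in cold PBS, lysed and deproteinized. Sorbitol measured in neutralized samples by colorimetric kit at 560 nm.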

[9] = system: Mus musculus; assay: In vivo inhibition of aldose reductase in transgenic PAR37 mouse expressing human aldose reductase assessed as reduction in vacuolization at 35 mg/kg, po for 16 days by hematoxylin/eosin staining; format: functional, organism-based; outline: as §2
[10] = system: Mus musculus; assay: In vivo inhibition of aldose reductase in wild type mouse assessed as reduction in vacuolization at 35 mg/kg, po administered 3 days prior to birth followed by compound treatment till day 16 by hematoxylin/eosin staining; format: functional, organism-based; outline: as §2
[11] = system: Mus musculus; assay: In vivo inhibition of aldose reductase in wild type mouse assessed as reduction in vacuolization at 35 mg/kg, po for 16 days by hematoxylin/eosin staining; format: functional, organism-based; outline: as §2
[12] = target: T1, Aldo-keto reductase family 1 member B1; assay: Uncompetitive inhibition of human recombinant aldose reductase expressed in Escherichia coli using DL-glyceraldehyde as substrate by double reciprocal plot analysis
[13] = system: Mus musculus; assay: In vivo inhibition of aldose reductase in transgenic PAR37 mouse expressing human aldose reductase assessed as vacuolization at 35 mg/kg, po for 16 days by hematoxylin/eosin staining (reference value: 18%); format: functional; design: scale not given: the % may be the effect or the level left; outline: as §2

Compound	Activity [1] [%]	inhibition [2]	inhibition [3]	IC50 [4] [µM]	Activity [5] [%]	Activity [6]	inhibition [7]	inhibition [8]	inhibition [9]	inhibition [10]	inhibition [11]	Ki [12] [µM]	Activity [13] [%]
O=C1NC(=O)[C@@]2(CCOc3ccc(F)cc32)N1 [SORBINIL]	3.8	Active	Active	–	–	–	–	–	–	–	–	–	–
Cc1cc(O)c2c(c1)C(=O)c1cc(O)cc(O)c1C2=O [EMODIN]	–	–	–	2.69	2	Toxic	Active	Active	Active	Active	Active	2.11	6.3
